Experimental data collected from several papers.
Each line is one published result; the experiments were not run side by side.
CYP3A4: Cytochrome P450 3A4 (CYP3A4, Homo sapiens, UniProt P08684)

With CCc1cc(/C(C)=N/OCc2ccc(C3CCCCC3)c(C(F)(F)F)c2)ccc1CN1CC(C(=O)O)C1 the inhibition was 11.5% (CYP3A4; enzyme activity, inhibitor; human, liver microsomes; 200 µM, 20 min, midazolam probe).
The IC50 of NCCc1ccccn1 is reported as 5000 µM (CYP3A4; enzyme activity, inhibitor).
O=C1NC(=O)/C(=C\c2ccc3ccccc3c2)S1 gave a CC50 of over 100 µM (BHK-21; cell growth or viability, MTT).
CN[C@H](CC(C)C)C(=O)N[C@H]1C(=O)N[C@@H](CC(N)=O)C(=O)N[C@H]2C(=O)NC3C(=O)N[C@H](C(=O)N[C@H](C(=O)NCCC[N+](C)(C)C)c4cc(O)cc(O)c4-c4cc3ccc4O)[C@H](O)c3ccc(c(Cl)c3)Oc3cc2cc(c3OC2OC(CO)C(O)[C@H](O)[C@@H]2O[C@H]2CC(C)(NCc3ccc(-c4ccc(Cl)cc4)cc3)[C@H](O)[C@H](C)O2)Oc2ccc(cc2Cl)[C@H]1O (stereo partly shown) has a Cmax of 58900 ng/mL (mouse, plasma; intravenous, 50 mg/kg).
The CC50 of O=C(Nc1ncc([N+](=O)[O-])s1)c1ccccc1O is reported as over 1000 µM (BHK-21; cell growth or viability, MTT).
S=C(Nc1ccc2c(c1)Cc1ccccc1-2)Nc1ccc2c(c1)Cc1ccccc1-2 has a CC50 of 236 µM (BHK-21; cell growth or viability, MTT; 42 h).
With CCC[C@@](N)(CO)CCc1ccc(OCCCCCC(C)C)cc1 the Cmax was 161 nM (mouse, plasma; oral, 10 mg/kg).
With CCCCCCCC(=O)N[C@@H](CCCCN)C(=O)N[C@@H](CCCCN)C(=O)N[C@@H](C)C(=O)N[C@@H](CC(C)C)C(=O)N[C@@H](CCCCN)C(=O)N[C@@H](CC(C)C)C(=O)N[C@@H](C)C(=O)N[C@@H](CCCCN)C(=O)N[C@@H](CCCCN)C(=O)N1CCC[C@H]1C(=O)N[C@@H](CC(C)C)C(=O)N[C@@H](CCCCN)C(=O)N[C@@H](CC(C)C)C(=O)N[C@@H](CC(C)C)C(=O)N[C@@H](CCCCN)C(N)=O the Cmax was 1420 ng/mL (female CD-1 mouse, blood; intravenous, 3 mg/kg, single dose).
With O=C(Nc1ncc([N+](=O)[O-])s1)c1cccs1 the CC50 was over 1 µM (BHK-21; cell growth or viability, MTT).
The inhibition of Cc1nc2c([nH]1)c(=O)n(C)c(=O)n2Cc1ccco1 is reported as 71% (Cytochrome P450 1A2 (CYP1A2, Homo sapiens, UniProt P05177); enzyme activity, inhibitor; human, liver microsomes; 40 µM).
O=C(Nc1ccc(O)cc1)c1ccccc1O has a CC50 of over 1000 µM (BHK-21; cell growth or viability, MTT).
The inhibition of COC(=O)C1CCN(C(=O)c2ccc(NCc3cnc4nc(N)nc(N)c4n3)cc2)CC1 is reported as -13.4% (CYP3A4; enzyme activity, inhibitor, luciferase; 10 µM).
For Cc1cc(C)nc(Nc2ncc(C(=O)NCCc3c(C)[nH]c4ccccc34)cn2)c1, the Cmax was 1150 ng/mL (C57BL/6 mouse, plasma; intraperitoneal, 22 mg/kg).
